# Results taken from ChEMBL document CHEMBL5244249, “Discovery of tofacitinib derivatives as orally active antitumor agents based on the scaffold hybridization strategy” (Eur J Med Chem, 2020).
# Calls of active or inactive are those of the source. No cut-off for these calls is given here.
# Columns and labels:
# [1] = Selectivity index, ratio of IC50 for cytotoxicity against human GES1 cells to IC50 for antiproliferative activity against human MGC-803 cells; type: toxicity, cell-based; conditions: GES1 cells and MGC-803 cells, read-out: Ratio IC50
# [2] = test system: MGC-803; test: Inhibition of colony formation in human MGC-803 cells at 1 uM incubated for 9 days by crystal violet staining based analysis relative to control; type: functional; conditions: MGC-803, 216 h, time 9 day
# Outline: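 Clonogenic assay: MGC-803 cells grown 9 days with 0, 1, 2 or 3 μM; colonies counted and inhibition rate calculated against untreated control; mean ± SD of three independent experiments.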
# [3] = test system: MGC-803; test: Induction of apoptosis in human MGC-803 cells assessed as nuclear fragmentation at 5 to 10 uM incubated for 24 hrs by Hoechst 33342 staining based fluorescence microscopic analysis; type: functional, cell-based; conditions: dose 5-10 µM
# Outline: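 MGC-803 cells treated at 0, 5, 7.5 and 10 μM; cell morphology and nuclear morphology (fragmentation, condensation) examined by staining and imaging; three independent experiments, mean ± SD.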
# [4] = test system: MGC-803; test: Induction of apoptosis in human MGC-803 cells assessed as early apoptotic cells at 5 uM incubated for 24 hrs by Annexin V-FITC/PI staining based flow cytometric analysis (reference value: 3.9 %); type: functional
# [5] = test system: MGC-803; test: Induction of apoptosis in human MGC-803 cells assessed as late apoptotic cells at 5 uM incubated for 24 hrs by Annexin V-FITC/PI staining based flow cytometric analysis (reference value: 3.8 %); type: functional
# [6] = test system: MGC-803; test: Induction of apoptosis in human MGC-803 cells assessed as early apoptotic cells at 10 uM incubated for 24 hrs by Annexin V-FITC/PI staining based flow cytometric analysis (reference value: 3.9 %); type: functional
# [7] = test system: MGC-803; test: Induction of apoptosis in human MGC-803 cells assessed as necrotic cells at 10 uM incubated for 24 hrs by Annexin V-FITC/PI staining based flow cytometric analysis (reference value: 2.0 %); type: functional
# [8] = test system: MGC-803; test: Induction of apoptosis in human MGC-803 cells assessed as viable cells at 5 uM incubated for 48 hrs by Annexin V-FITC/PI staining based flow cytometric analysis (reference value: 96.7 %); type: functional; conditions: read-out: Activity
# [9] = test system: MGC-803; test: Induction of apoptosis in human MGC-803 cells assessed as necrotic cells at 5 uM incubated for 48 hrs by Annexin V-FITC/PI staining based flow cytometric analysis (reference value: 0.3 %); type: functional
# [10] = test system: MGC-803; test: Induction of apoptosis in human MGC-803 cells assessed as late apoptotic cells at 7.5 uM incubated for 48 hrs by Annexin V-FITC/PI staining based flow cytometric analysis (reference value: 0.5 %); type: functional
# [11] = test system: MGC-803; test: Induction of apoptosis in human MGC-803 cells assessed as viable cells at 10 uM incubated for 48 hrs by Annexin V-FITC/PI staining based flow cytometric analysis (reference value: 96.7 %); type: functional; conditions: read-out: Activity
# [12] = test system: MGC-803; test: Induction of apoptosis in human MGC-803 cells assessed as total apoptotic cells at 10 uM incubated for 24 hrs by Annexin V-FITC/PI staining based flow cytometric analysis (reference value: 7.7 %); type: functional
# [13] = test system: MGC-803; test: Induction of apoptosis in human MGC-803 cells assessed as total apoptotic cells at 10 uM incubated for 48 hrs by Annexin V-FITC/PI staining based flow cytometric analysis relative to control; type: functional
# [14] = test system: MGC-803; test: Cell cycle arrest in human MGC-803 cells assessed as S phase cells at 5 uM incubated for 24 hrs by RNase/PI staining based flow cytometric analysis (reference value: 27.1%); type: functional
# [15] = test system: MGC-803; test: Cell cycle arrest in human MGC-803 cells assessed as G2/M phase cells at 5 uM incubated for 24 hrs by RNase/PI staining based flow cytometric analysis (reference value: 15.11%); type: functional
# [16] = test system: MGC-803; test: Cell cycle arrest in human MGC-803 cells assessed as G0/G1 phase cells at 7.5 uM incubated for 24 hrs by RNase/PI staining based flow cytometric analysis (reference value: 54.99%); type: functional
# [17] = test system: MGC-803; test: Cell cycle arrest in human MGC-803 cells assessed as S phase cells at 10 uM incubated for 24 hrs by RNase/PI staining based flow cytometric analysis (reference value: 27.1%); type: functional
# [18] = test system: MGC-803; test: Induction of mitochondrial dysfunction in human MGC-803 cells assessed as increase in green fluorescence intensity at 7.5 uM incubated for 24 hrs by JC-1 staining based fluorescence microscopic analysis (reference value: 9.9%); type: functional
# [19] = test system: MGC-803; test: Induction of mitochondrial dysfunction in human MGC-803 cells assessed as increase in ratio of green to red fluorescence intensity at 10 uM incubated for 24 hrs by JC-1 staining based fluorescence microscopic analysis; type: functional
# [20] = test system: MGC-803; test: Induction of apoptosis in human MGC-803 cells assessed as decrease in Bcl-2 protein expression at 5 to 10 uM incubated for 24 hrs by Western blot analysis; type: functional, cell-based; conditions: dose 5-10 µM
# Outline: (§1)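 After 24 h exposure of MGC-803 cells, Bcl-2, Mcl-1, Bax and cytochrome c release assessed by Western blot with band quantitation; mean ± SD from three independent experiments.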
# [21] = test system: MGC-803; test: Induction of apoptosis in human MGC-803 cells assessed as decrease in Mcl-1 protein expression at 5 to 10 uM incubated for 24 hrs by Western blot analysis; type: functional, cell-based; conditions: dose 5-10 µM; outline: as §1
# [22] = test system: MGC-803; test: Induction of apoptosis in human MGC-803 cells assessed as increase in Bax protein expression at 5 to 10 uM incubated for 24 hrs by Western blot analysis; type: functional, cell-based; conditions: dose 5-10 µM; outline: as §1
# [23] = test system: MGC-803; test: Induction of apoptosis in human MGC-803 cells assessed as activation of cytochrome C release from mitochondria to cytoplasm incubated for 24 hrs by Western blot analysis; type: functional, cell-based; conditions: dose 5-10 µM; outline: as §1
# [24] = test system: MGC-803; test: Induction of mitochondrial dysfunction in human MGC-803 cells assessed as upregulation of cleaved caspase-7 expression at 5 to 10 uM incubated for 24 hrs by Western blot analysis; type: functional, cell-based; conditions: dose 5-10 µM
# Outline: (§2)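 Western blot of caspase 9, 3, 7, PARP and γH2A.X in MGC-803 lysates after 24 h exposure to 5, 7.5 or 10 μM; band quantitation; mean ± SD from three independent experiments.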
# [25] = test system: MGC-803; test: Induction of mitochondrial dysfunction in human MGC-803 cells assessed as downregulation of procaspase-9 expression at 5 to 10 uM incubated for 24 hrs by Western blot analysis; type: functional, cell-based; conditions: dose 5-10 µM; outline: as §2
# [26] = test system: MGC-803; test: Induction of mitochondrial dysfunction in human MGC-803 cells assessed as downregulation of procaspase-7 expression at 5 to 10 uM incubated for 24 hrs by Western blot analysis; type: functional, cell-based; conditions: dose 5-10 µM; outline: as §2
# [27] = Toxicity in SCID mouse xenografted with human MGC-803 cells assessed as effect on body weight at 12.5 to 25 mg/kg, IG administered for 21 days; type: organism-based; conditions: in vivo, po, 504 h, dose 12.5-25 mg/kg, time 21 day
# Outline: (§3)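 SCID mice bearing subcutaneous MGC-803 xenografts (right side) dosed with 12.5 or 25 mg/kg over 21 days, 0.5% CMC-Na vehicle as control; body weight and tumor size monitored periodically; major organs examined histopathologically at end; means ± SD.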
# [28] = Toxicity in SCID mouse xenografted with human MGC-803 cells assessed as effect on heart at 12.5 to 25 mg/kg, IG administered for 21 days by H&E staining based histopathological analysis; type: organism-based; conditions: in vivo, po, 504 h, dose 12.5-25 mg/kg, time 21 day; outline: as §3
# [29] = Toxicity in SCID mouse xenografted with human MGC-803 cells assessed as effect on lung at 12.5 to 25 mg/kg, IG administered for 21 days by H&E staining based histopathological analysis; type: organism-based; conditions: in vivo, po, 504 h, dose 12.5-25 mg/kg, time 21 day; outline: as §3
smiles,measurement,setting,value
Cc1cc(N2CC[C@@H](C)[C@@H](N(C)c3ncnc4[nH]ccc34)C2)n2nc(SCc3ccc(C(F)(F)F)cc3)nc2n1,selectivity ratio,[1],6.5
same,inhibition at 1 µM,[2],31%
same,Activity,[3],Active
same,Activity,[4],5.5%
same,Activity,[5],8.8%
same,Activity,[6],12.7%
same,Activity,[7],2.2%
same,viability at 5 µM,[8],73.4%
same,Activity,[9],0.9%
same,Activity,[10],67.5%
same,viability at 10 µM,[11],17%
same,Activity,[12],40.7%
same,Activity,[13],82.1%
same,Activity,[14],30.04%
same,Activity,[15],10.78%
same,Activity,[16],56.42%
same,Activity,[17],28.14%
same,Activity,[18],39.1%
same,Ratio,[19],<=8.73
same,Activity,[20],Active
same,Activity,[21],Active
same,Activity,[22],Active
same,Activity,[23],Dose-Dependent Effect
same,Activity,[24],Active
same,Activity,[25],Active
same,Activity,[26],Active
same,Activity,[27],Non-Toxic
same,Activity,[28],Non-Toxic
same,Activity,[29],Non-Toxic
